ARNT TACC3 PPI = disruptors of ARNT/TACC3 protein interaction, primary screen, biochemical, AlphaScreen, single concentration | Transforming acidic coiled-coil-containing protein 3 (Homo sapiens), Q9Y6A5 | AlphaScreen His-ARNT PAS-B/GST-TACC3 binding, luminescence; TACC3 fragment carries E629A point mutation | inhibition, % at 9.99 µM | hit rate 0.66% among 390,000;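 active = mean inhibition of replicates at least 50% and at least half of replicates each reaching 50%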;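 note: 0% = complete ARNT plus TACC3 wells and 100% = ARNT alone without TACC3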
SUMO Mot1 rescue = yeast Mot1-301 growth rescue at high temperature, primary screen, SUMOylation pathway inhibitor project, S. cerevisiae, ATP luminescence, 38.5C; S. cerevisiae Mot1-301 growth rescue; percent above DMSO median, 100 means doubled; growth rescue, % at 18.8 µM; hit rate 1% among 320,000;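 active = every valid replicate shows activation above 250% relative to neutral control wells; inactive = the rest, any valid replicate at or below 250%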;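 note: OY570 slx delta 5 strain wells were the positive control but not used for scaling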
cardiac RTF act = cardiac RTF calcium sensitivity activators, primary screen, biochemical, IANBD-TnC fluorescence, EC20 calcium. Troponin I, cardiac muscle (Homo sapiens) + Troponin T, cardiac muscle (Homo sapiens) + …. IANBD-labeled TnC RTF fluorescence at EC20 calcium; 0% EC20 calcium, 100% full calcium. activation, % at 7.2 µM. hit rate 0.24% among 340,000;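 active = activation above the mean over all tested compounds plus 3 SD, cut at about 30% in these data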;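 note: rise in fluorescence read as greater calcium sensitivity of cardiac thin filaments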
UCH37 DUB inh = inhibitors of human UCH37 deubiquitinase, primary screen, biochemical, Ub-AMC cleavage, fluorescence; purified proteasome/UCH37; Ubiquitin carboxyl-terminal hydrolase isozyme L5 (Homo sapiens), Q9Y5K5; AID 588478, 2011; inhibition, % (no concentration beside the values); hit rate 0.33% among 330,000;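 active = mean inhibition over replicate wells above about 20%, limit read from the data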;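 note: 0% = compound-free wells with enzyme and 100% = wells lacking proteasome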
Target sequence (Q9Y5K5 whole entry, looked up): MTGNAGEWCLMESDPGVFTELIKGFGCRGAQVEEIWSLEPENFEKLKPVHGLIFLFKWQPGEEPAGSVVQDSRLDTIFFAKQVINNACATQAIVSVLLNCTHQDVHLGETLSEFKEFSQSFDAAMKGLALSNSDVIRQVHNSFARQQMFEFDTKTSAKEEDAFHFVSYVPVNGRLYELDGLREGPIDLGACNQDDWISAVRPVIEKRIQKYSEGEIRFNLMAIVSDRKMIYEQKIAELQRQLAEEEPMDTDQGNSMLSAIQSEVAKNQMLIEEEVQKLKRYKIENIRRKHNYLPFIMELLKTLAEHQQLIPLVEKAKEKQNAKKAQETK
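Reagent: Ub-AMC substrate; assay system: Proteasome-associated human UCH37 deubiquitinase; controls: no-proteasome and no-compound wells; read-out: % inhibition of Ub-AMC cleavage fluorescence; timing: 30 min preincubation with enzyme, 25 min cleavage at room temperature; signal: AMC fluorescence from Ub-AMC cleavage, excitation 355 nm, emission 460 nm; buffer or medium: Tris-HCl pH 7.4 plus ovalbumin, ATP-MgCl2, DTT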
RTF Ca sens inh = cardiac RTF calcium sensitivity inhibitors, primary screen, biochemical, IANBD-TnC fluorescence, EC70 calcium | Troponin I, cardiac muscle (Homo sapiens) + Troponin T, cardiac muscle (Homo sapiens) + … | IANBD-labeled cardiac RTF, Ca2+ fluorescence | inhibition, % at 7.15 µM | hit rate 0.12% among 340,000;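 active = inhibition above the mean inhibition of all tested compounds plus 3 SD, cut at about 17% in these data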;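 note: assay run at fixed EC70 calcium of 1.6 mM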
Efflux pump mplx = inhibitors of Candida efflux pumps in yeast, primary screen, S. cerevisiae, Nile Red, multiplex | S. cerevisiae Candida pump triplex | inhibition, % at 10 µM | hit rate 0.44% among 330,000;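 active = plate passing quality check with inhibition over a set limit, or well fluorescence over plate mean plus 4 SD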;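 note: Nile Red retained in pooled yeast measured as flow cytometry median fluorescence; 0% = buffer negative control and 100% = Enniatin B positive control; higher means more Nile Red kept so more efflux inhibition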
Yeast cmpd fluor = flagged as fluorescent in efflux inhibitor counter-screen | fluorescence ratio to DMSO, % at 10 µM | S. cerevisiae AD/pABC3, compound fluorescence, flow cytometry | shares compounds with Efflux pump mplx | hit rate 4% among 1,700 | AID 588517;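 active = fluorescence ratio to DMSO above its plate's cutoff, the plate mean ratio plus 5 SD, cut at about 210% in these data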;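 note: unstained yeast with no Nile Red so the signal is compound autofluorescence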
Mdr1 pump inh = inhibitors of Candida albicans Mdr1 efflux, confirmation, flow cytometry, singleplex, Cherry Pick1 set | inhibition, % at 10 µM | hit rate 1% among 1,700 | S. cerevisiae AD/CaMDR1, Nile Red efflux | shares compounds with Efflux pump mplx; in the data active = inhibition above about 26%;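 note: 0% = DMSO vehicle and 100% = reference inhibitor; higher means more Nile Red retained so more efflux inhibition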
Cdr2 pump inh = inhibitors of Candida albicans Cdr2 efflux pump, confirmation, S. cerevisiae AD/CaCDR2, flow cytometry, cherry pick 1, singleplex; hit rate 4% among 1,700; Nile Red retention; shares compounds with Efflux pump mplx; Nile Red retention ratio vs DMSO, % at 10 µM; in the data active = Nile Red retention ratio vs DMSO above about 190%;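 note: higher ratio means more blocking of Cdr2 efflux of the dye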
CaCdr1 efflux inh = inhibitors of Candida albicans Cdr1 efflux pump, confirmation, S. cerevisiae AD/CaCDR1, flow cytometry, cherry pick 1, singleplex. shares compounds with Efflux pump mplx. Nile Red efflux. inhibition, % at 10 µM. hit rate 1% among 1,700. AID 588522, 2011;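 active = inhibition above the screen-wide mean plus twice its standard deviation, cut at about 32% in these data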
* = called active by the depositor; i = inactive; x = not tested or not shown; + = active, no number. This is a sample that favours compounds with a hit; in the whole collection about 2.1% have one here.

SMILES | ARNT TACC3 PPI | SUMO Mot1 rescue | cardiac RTF act | UCH37 DUB inh | RTF Ca sens inh | Efflux pump mplx | Yeast cmpd fluor | Mdr1 pump inh | Cdr2 pump inh | CaCdr1 efflux inh
Cc1ccc(NC(=O)C2CCN(S(=O)(=O)c3ccc(F)cc3)CC2)cc1 | -7 | 5 | -1 | 2 | -6 | 0 | x | x | x | x
Cc1ccc(S(=O)(=O)N(C)C)cc1NC(=O)COC(=O)c1ccc2c(c1)OCO2 | 24 | -13 | 10 | 1 | 0 | 0 | x | x | x | x
O=C(CCCN1C(=O)/C(=C/c2ccccc2Cl)SC1=S)NNC(=O)c1ccc(Cl)cc1 | -7 | -26 | 3 | 8 | -15 | 0.6* | 98 | 0 | 100 | 0
O=C(CSc1nnc(Cc2cccs2)n1Cc1ccco1)Nc1cc(Cl)cc(Cl)c1 | -7 | -13 | -2 | 3 | 1 | 0 | 114 | 0 | 118 | 0
CC1CCCC(C)N1N=Cc1cccc([N+](=O)[O-])c1 (centres undefined) | x | x | x | 0 | x | x | x | x | x | x
O=C(O)c1ccc(NS(=O)(=O)c2cccc3cccnc23)cc1 | -8 | 2 | 4 | 7 | -2 | 0 | x | x | x | x
CCCCCCCCn1ccc(=N)cc1 | -1 | -9 | -2 | 1 | -10 | 0.8* | 97 | 0 | 108 | 0
Cc1onc(-c2c(F)cccc2Cl)c1C(=O)Nc1ccccc1N1CCOCC1 | 4 | 4 | 3 | 1 | -2 | 0 | x | x | x | x
CC(C)CC[n+]1ccccc1/C=C/c1ccc(N(C)C)cc1 | 23 | -8 | 27 | 12 | -48 | 4.0* | 955* | 4 | 102 | 2
C[C@@H]1CC[C@]2(C(=O)O)CC[C@]3(C)C(=CCC4[C@]56CC[C@@](O)(OC5)C(C)(C)C6CC[C@]43C)C2[C@H]1C (some centres undefined) | -7 | -9 | 1 | 6 | 6 | 1.4* | 104 | 0 | 204* | 0
CC(=O)ON=C(N)Cc1ccc(-c2csnn2)cc1 | x | x | x | 4 | x | x | x | x | x | x
COc1ccc(/C=c2\s/c(=C(/C#N)C(=O)NCc3ccco3)n(-c3ccccc3)c2=O)cc1 | -1 | 2 | -1 | x | -11 | 0.7* | 106 | 0 | 107 | 0
Cc1nc2sc3c(c2c2nnc(SCC(=O)NCc4ccco4)n12)CCCC3 | 7 | 3 | -6 | -2 | -1 | 0.8* | 95 | 0 | 107 | 0
O=C(COC(=O)c1cc(Cl)ccc1Cl)NCCN1C(=O)CSC1=O | 3 | -6 | 13 | 3 | -21 | 32* | 95 | 0 | 101 | 0
COc1ccc(N)cc1-n1c(C)ccc1C | -2 | 260 | 6 | -21 | -12 | 0 | x | x | x | x
Cc1cc(NN=Cc2ccc(F)cc2)nc(-n2nc(C)cc2C)n1 | x | x | x | 2 | x | x | x | x | x | x
O=C(CN1CCCc2ccccc21)N/N=C/c1ccccc1 | -2 | -13 | 6 | x | -6 | 0 | x | x | x | x
COc1ccc(/C=C/c2ccc3ccccc3[n+]2C)cc1OC | -5 | -6 | 3 | 5 | -10 | 1.1* | 227 | 2 | 112 | 2
CCc1ccc(C2=NN(S(C)(=O)=O)C(c3cccs3)C2)cc1 (centres undefined) | -5 | -1 | 5 | 0 | -6 | 3.0* | 125 | 1 | 151 | 1
O=C(Nc1ccc(F)cc1)c1cc(S(=O)(=O)Nc2ccc(F)cc2)cs1 | 11 | 564 | -3 | 1 | 3 | 0 | x | x | x | x
Cc1cc(NC(=NS(=O)(=O)c2ccc(F)cc2F)c2ccccc2)no1 | x | x | x | -1 | x | x | x | x | x | x
O=[N+]([O-])c1ccc(NN=Cc2ccccc2O)nc1 | 8 | x | -8 | 0 | 3 | x | x | x | x | x
Nc1cc(Nc2ccccc2)c2nonc2c1[N+](=O)[O-] | -4 | 204 | 4 | 2 | -6 | 1.4* | 105 | 0 | 93 | 0
N#CC(C#N)=C1C=C2C=C(N3CCOCC3)CCC2CC1 (centres undefined) | x | x | + | 11 | i | x | 184 | 2 | 206* | 1
O=C(Nc1ccnc(-c2cccnc2)n1)c1cccc(Cl)c1Cl | -4 | -11 | 1 | 1 | -3 | 1.0* | 118 | 1 | 116 | 0
SMILES | ARNT TACC3 PPI | SUMO Mot1 rescue | cardiac RTF act | UCH37 DUB inh | RTF Ca sens inh | Efflux pump mplx | Yeast cmpd fluor | Mdr1 pump inh | Cdr2 pump inh | CaCdr1 efflux inh
COc1cccc(-c2sc3ccc(OC)cc3c2-c2ccc(OCCN(C)C)cc2)c1 | 9 | -25 | -3 | x | -2 | 187* | 108 | 1 | 228* | 0
COc1ccc(/C=C/C(=O)Nc2cc(=O)n(C)c(=O)n2C)cc1 | 21 | 9 | 1 | -2 | 0 | 15* | 97 | 0 | 88 | 0
CCC(=O)Nc1ccc(C(C)=NNC(=O)c2c(Br)c(C)nn2C)cc1 | x | x | x | 3 | x | x | x | x | x | x
Cc1cccc(C(C)C)c1NC(=O)Cc1ccc(S(=O)(=O)N2CCOCC2)s1 | 1 | -15 | -2 | 1 | -1 | 0.5* | 285* | 1 | 112 | 0
O=C(c1cc(COc2ccc(-n3cncn3)cc2)on1)N1CCCC1 | -1 | 5 | -4 | 1 | -5 | 9.9* | 105 | 0 | 106 | 0
CC(=NNC(=O)c1cccc(Br)c1)c1cccc(NC(=O)c2ccc(C)o2)c1 | x | x | x | 2 | x | x | x | x | x | x
O=C(OCc1ccccc1)c1ccc(Br)o1 | -10 | 6 | 0 | 2 | 1 | 1.1* | 100 | 0 | 116 | 0
CCn1ncc(Br)c1C(=O)Nc1sc2c(c1C(N)=O)CCC2 | -23 | -1 | 2 | -325 | -3 | 0 | 94 | 0 | 100 | 0
Cc1c(C(=O)Nc2ccccc2)cnn1-c1ccccc1 | -9 | 38 | 0 | -1 | -1 | 0 | x | x | x | x
